Sampled rows, rich in hits. Any-hit rate of the full collection: about 1.4%.
TDP2 inh: human TDP2 enzyme inhibitors, primary screen, biochemical, epi absorbance, recombinant enzyme | Tyrosyl-DNA phosphodiesterase 2 (Homo sapiens), O95551 | T5PNP hydrolysis, p-nitrophenol absorbance 415 nm | inhibition, % at 12.8 µM | 370,000 tested, 0.34% active | AID 720702, 2013;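 active = inhibition above the mean of all tested compounds plus 3 SD, set per campaign, cut at about 25% in these data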;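 note: 0% = DMSO with enzyme and 100% = buffer with substrate but no TDP2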
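Material: recombinant human TDP2; quantity: TDP2 enzyme at 120 nM final; medium: Tris-HCl pH 7.5 with MgCl2; compound: single concentration, 12.8 µM nominal, with 1% DMSO; incubation: 2 h enzyme incubation at 37 °C; signal: epi absorbance; measure: percent inhibition; benchmarks: high control without enzyme, low control DMSO plus TDP2; repeats: singlicate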
Fh CTSL1 inh: Fasciola hepatica cathepsin L1 inhibitors, primary screen, counter-screen for PFM18AAP inhibitor project, biochemical, QFRET, fluorogenic peptide substrate; recombinant F. hepatica cathepsin L1, Z-Leu-Arg-MCA fluorescence; 300,000 tested, 0.49% active; inhibition, % at 5.96 µM; AID 1906, 2009;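 active = inhibition above the mean of all tested compounds plus 3 SD, set per screening campaign, cut at about 17% in these data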;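 note: 0% = plate median of test compound wells and 100% = 1 µM Z-Phe-Ala-diazomethylketone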
PAD4 inh: human PAD4 inhibitors, primary screen, biochemical, fluorescence polarization, 1536-well format | Protein-arginine deiminase type-4 (Homo sapiens), Q9UM07 | inhibition, % at 6.36 µM | 330,000 tested, 0.41% active | recombinant PAD4, RCA probe fluorescence polarization;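 active = percent inhibition above a cutoff equal to the mean of all tested compounds plus 3 SD, cut at about 15% in these data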;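 note: 0% = PAD4 with RCA probe and DMSO and 100% = probe without PAD4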
Target sequence (Q9UM07 whole entry, looked up): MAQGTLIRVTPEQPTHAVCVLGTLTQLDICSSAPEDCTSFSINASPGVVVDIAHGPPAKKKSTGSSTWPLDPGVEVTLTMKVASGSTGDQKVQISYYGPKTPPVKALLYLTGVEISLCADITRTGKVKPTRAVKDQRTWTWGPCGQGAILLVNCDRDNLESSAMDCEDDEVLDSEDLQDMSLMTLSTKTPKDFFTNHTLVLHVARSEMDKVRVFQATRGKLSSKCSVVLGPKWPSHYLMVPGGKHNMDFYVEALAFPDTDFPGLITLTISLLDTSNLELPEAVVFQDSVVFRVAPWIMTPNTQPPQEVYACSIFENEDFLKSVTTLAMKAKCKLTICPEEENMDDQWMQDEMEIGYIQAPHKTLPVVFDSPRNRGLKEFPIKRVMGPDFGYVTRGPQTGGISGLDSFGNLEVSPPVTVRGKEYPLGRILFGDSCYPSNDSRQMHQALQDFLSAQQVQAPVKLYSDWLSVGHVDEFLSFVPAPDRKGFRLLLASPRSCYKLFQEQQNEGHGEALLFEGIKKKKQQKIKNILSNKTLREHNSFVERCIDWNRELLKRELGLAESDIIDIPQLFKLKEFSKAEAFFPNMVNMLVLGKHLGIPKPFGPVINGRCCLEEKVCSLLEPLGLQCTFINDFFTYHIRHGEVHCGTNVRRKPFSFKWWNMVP
GSTO1 inh: inhibitors of recombinant GSTO1, primary screen, counter-screen for RBBP9 inhibitor project, biochemical, fluorescence polarization | Glutathione S-transferase omega-1 (Homo sapiens), P78417 | activity-based probe fluorescence polarization | inhibition, % at 5.96 µM | 300,000 tested, 1.1% active | AID 1974, 2009;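 active = inhibition above the campaign mean inhibition plus 3 SD, cut at about 35% in these data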;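 note: 0% = GSTO1-1 with DMSO and 100% = wells lacking GSTO1-1 enzyme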
* marks the source's active call; other numbers are inactive results; . = no result shown.

SMILES | TDP2 inh | Fh CTSL1 inh | PAD4 inh | GSTO1 inh
O=[N+]([O-])c1ccc(N=Nc2c(Cl)cc(O)cc2Cl)cc1 | -14.5 | 0.7 | 15.7* | 56.5*
O=S1(=O)c2ccc(Br)cc2OC[C@@H](Cc2ccccc2)N1Cc1cn(Cc2ccccc2)nn1 | -0.6 | . | . | .
COC/C=C/C1=CC2=CC(=O)C(C)(O)C(=O)C2=CO1 (stereo unspecified) | . | -0.2 | 0.8 | 42.0*
Cn1c(=O)c2cc(NC(=O)c3ccccc3Cl)c(=O)oc2n(C)c1=O | 5.9 | 27.0* | -0.9 | 9.4
COc1cccc(N=Cc2nc(-c3ccccc3)oc2OC(C)=O)c1 | 6.4 | 28.0* | -2.8 | 6.5
Cn1c(SCC(=O)CC(=O)Nc2ccccc2)nnc1-c1ccc(O)cc1 | 6.1 | 26.5* | -1.9 | -1.1
CC(C)(C)OC(=O)N[C@@H]1C=CC(=O)C1 | 6.2 | . | . | .
Cc1cccc(NC(=O)CSCc2cc(=O)n3nc(C4CC4)sc3n2)c1 | -6.4 | -1.1 | -1.4 | 1.1
N=C(N)c1ccc(N)cc1 | 6.2 | 3.7 | -0.9 | 1.0
Cc1ccc(-n2c(SCC(=O)Nc3ccccc3-c3ccccc3)nnc2-c2cnccn2)cc1 | -15.1 | . | . | .
Cn1cccc1C(=O)N1CCN(S(=O)(=O)c2cccs2)CC1 | 9.3 | . | . | .
COC(=O)[C@]12C[C@H](CC(=O)NCc3cccs3)C(=O)N(CCc3ccc(OC)c(OC)c3)C1=C[C@H](C1CCCC1)O[C@@H]2C | -9.2 | . | . | .
O=C(NCc1ccco1)C(Cc1ccccc1)N1C(=O)C2C3C=CC(C3)C2C1=O (stereo unspecified) | -8.1 | 20.2* | 4.8 | 3.2
CN(C)c1ccc(O)c2c1CC1CC3[C@@H](N(C)C)C(=O)C(C(N)=O)C(=O)[C@]3(O)C(=O)C1C2=O (stereo partly specified) | 4.9 | . | 0.5 | .
NC(=S)N/N=C1\CCSc2ccc(Cl)cc21 | -10.7 | 25.8* | 1.4 | 5.4
CNc1ccccc1/C(O)=C(\C#N)C(=O)NCc1cccs1 | 0.6 | . | . | .
Nc1ccc(S(=O)(=O)c2cc(O)c3ccccc3c2O)cc1 | 27.6* | . | . | .
CCOC(=O)C(C(=O)OCC)N(C#N)c1nc(C)cc(C)n1 | -3.5 | 21.1* | -1.1 | -1.3
CC(C)C(C(=O)C=[N+]=[N-])N1C(=O)c2ccccc2C1=O (stereo unspecified) | 9.1 | 20.9* | 0.5 | 6.7
COC(=O)/C(=C/Nc1ccccc1)[N+](=O)[O-] | 4.0 | -2.2 | 3.5 | -4.1
CC(C)CCNC(=O)C1COC(O)(C(Cc2ccccc2)NC(=O)[C@@H](NC(=O)OCc2ccccc2)C(C)C)CN1 (stereo partly specified) | -3.8 | . | . | .
CN1C=C/C(=C\c2cc[n+](C)c3ccccc23)c2ccccc21 | 28.0* | . | . | .
COc1cc(/C=C2\CCc3c2nc2ccccc2c3C(=O)O)cc(OC)c1OC | 2.7 | 0.3 | 3.5 | 35.1*
O=S(=O)(CC1NCc2cc(F)ccc21)NCCc1ccccc1 (stereo unspecified) | 1.6 | . | . | .
CC(C)c1cc(C(C)C)c(S(=O)(=O)N2CCC(C(=O)NCC3COCCO3)CC2)c(C(C)C)c1 (stereo unspecified) | -1.6 | . | . | .
SMILES | TDP2 inh | Fh CTSL1 inh | PAD4 inh | GSTO1 inh
FC(F)(F)c1ccc2c(c1)NCC1CCCN21 (stereo unspecified) | 8.6 | 21.6* | -0.2 | 25.9
Cc1ccc(-n2sc3ccccc3c2=O)cc1S(=O)(=O)N1CCCCC1 | -11.5 | -1.7 | 25.5* | 8.8
O=S1(=O)c2ccc(Br)cc2OC[C@@H](c2ccccc2)N1Cc1cn(CCC2OCCO2)nn1 | -4.0 | . | . | .
Cn1nc([N+](=O)[O-])nc1Sc1cccc2cccnc12 | -4.7 | 4.0 | -1.0 | 17.9
Cn1nc(C(F)(F)F)c(-c2ccc(Br)cc2)c1NC(=O)c1ccco1 | 3.0 | 29.0* | -0.7 | 1.1
COc1cc(C(=O)NC2=NCCS2)ccc1OCc1c(C)noc1C | 6.9 | 37.2* | 1.0 | 3.4
CC(NC(=O)Cn1nc(C(F)(F)F)c2c1CCC2)c1ccccc1 (stereo unspecified) | -10.2 | 16.9* | 0.8 | 13.7
O=C1NCCN1C(=O)c1cccc(Cl)c1 | -0.6 | 19.0* | -1.2 | -0.3
CSc1nc2ccsc2c(=O)n1-c1ccccc1 | -6.8 | 18.0* | -6.6 | 9.1
Cc1ccc(C(=O)N/N=C/c2ccc(-c3ccccc3[N+](=O)[O-])o2)cn1 | 6.4 | 0.1 | -5.9 | 36.6*
CC1=NN(c2ccccc2)C(=O)/C1=C\C=C1/N(C)c2ccccc2C1(C)C | 14.1 | 5.3 | -8.9 | 72.0*
Cc1ccc(-c2nnc(SCC(=O)NN=Cc3c[nH]c4ccccc34)n2-c2ccccc2)cc1 | -8.9 | . | . | .
CN(C(=O)CSc1ncnc2scc(-c3ccccc3)c12)C1CCS(=O)(=O)C1 (stereo unspecified) | 0.8 | 17.4* | 1.1 | 5.7
NC1=CC(=O)c2cccc3cccc1c23 | . | 1.0 | 14.9* | 24.4
O=C(NCc1ccccc1)NCC12CC3CC(CC(C3)C1)C2 | 1.2 | -7.1 | 3.3 | -0.4
COC(=O)[C@]12C[C@H](CC(=O)N3CCCCC3)C(=O)N(CCc3ccc(OC)c(OC)c3)C1=C[C@H](C1CCCC1)O[C@@H]2C | -5.8 | . | . | .
CC(C)COC(=O)c1ccc2c(c1O)C(=O)c1ccccc1C2=O | -0.3 | 24.4* | -19.4 | 25.2
CC(=O)N(Cc1cc(=O)[nH]c2ccccc12)c1ccccc1C | 10.2 | -4.7 | 12.2 | -11.7
Cc1ccccc1C(OCC(O)CN1CCC(C(N)=O)CC1)c1ccccc1 (stereo unspecified) | 11.7 | -3.9 | -1.0 | 0.7
CC1(C)CC(O)CC(C)(C)N1CC(O)COCCOc1ccc(Br)cc1 (stereo unspecified) | -5.3 | -2.0 | 1.6 | 34.9*
O=C(NCC(c1cccs1)N1CCOCC1)c1ccccc1NS(=O)(=O)c1ccc(Cl)c([N+](=O)[O-])c1 (stereo unspecified) | 2.7 | -2.4 | -2.1 | 50.2*
Cc1cccc(NC(=S)NCCc2ccccc2)c1C | -10.8 | -3.3 | -0.9 | -1.1
Nn1c(SCc2ccc([N+](=O)[O-])cc2)nnc1-c1cc(-c2ccccc2)n[nH]1 | -11.6 | . | . | .
C[C@H](O)[C@@H]1CN2CCc3ccc(N4CCOCC4)cc3[C@@H]2C[C@@H]1N(C)C(=O)c1ccco1 | -10.2 | . | . | .
CN(C1=C(N2CCOCC2)C(=O)c2ccccc2C1=O)c1ccccc1 | -2.4 | 61.9* | 7.0 | 7.1
Cc1ccc2c(c1)N(CCCC(=O)NCc1cccs1)C(=O)CO2 | -0.9 | . | . | .
CCOC(=O)c1cc2c(s1)-c1c(C)cccc1OC2 | 8.0 | 18.1* | -10.1 | 8.3
CSc1nc(NCCOCCO)c2sc3nc(-c4ccco4)c4c(c3c2n1)CCC4 | -10.2 | 17.4* | -8.5 | 20.7

High-throughput results from PubChem BioAssay.
